This is one part of a sample in which hits are shown more often than they occur.
H69AR growth 86K = growth inhibitors of human H69AR lung tumor cells | viability, % at 10 µM | H69AR lung tumor viability, ATP luminescence, 72 h; active compounds read low | actives 6% (n = 85,000) | AID 598;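 active = viability at or below 40%; inactive = viability above 40%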;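 note: multidrug resistant small cell line overexpressing MRP-1 efflux transporter; 100% = mean luminescence of untreated control wells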
HUVEC prolif 384 = human endothelial cell proliferation inhibition; actives 1.1% (n = 86,000); AID 648; viability, % at 10 µM (by protocol); HUVEC proliferation, CellTiter-Glo luminescence, 72 h; active compounds read low;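 active = viability at or below 30%; inactive = viability above 30%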;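 note: 100% = median luminescence of DMSO-only cell control wells on each plate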
Fibroblast inh = blocks proliferation of human lung fibroblasts; AID 719; viability, % at 10 µM; actives 1.1% (n = 85,000); LL 47 human lung fibroblast viability, ATP luminescence; active compounds read low;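 active = viability at or below 50% in the single dose screen; inactive = viability above 50%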;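 note: compound exposure lasted 72 h before the ATP readout; 100% = median luminescence of untreated cell-only wells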
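Assay system: human lung fibroblast line LL 47, low passage. Input: 1,150 fibroblasts seeded per well. Times: overnight cell rest, 72 h compound treatment at 37 °C. Evaluation: % viability of median cell-only signal. Technique: luminescent ATP detection, CellTiter-Glo. Control set: cell-only wells, no compound.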
HCT116 PTEN-null = suppresses growth of cells with PTEN deletion | HCT116 PTEN-null viability, CellTiter-Glo, 60 h; active compounds read low | viability, % at 10 µM | actives 1.2% (n = 140,000);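 active = viability at or below a set limit, 4 SD under the median of all tested compounds, cut at about 3.7% in these data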;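 note: PTEN knockout HCT116 line with beta catenin targeted HCT116 as companion control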
bCat KO growth = beta-catenin-lacking colon tumor cell growth suppression | HCT116 beta-catenin knockout viability, CellTiter-Glo, 60 h; active compounds read low | viability, % at 10 µM | actives 1.5% (n = 140,000);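 active = viability at or under a set limit, the compound median less 4 SD, cut at about 6% in these data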;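 note: 0% = Hyamine 1622 control at 20 µM and 100% = untreated cell control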
* hit, by the source's call; / = no result shown.

SMILES	H69AR growth 86K	HUVEC prolif 384	Fibroblast inh	HCT116 PTEN-null	bCat KO growth
COc1ccc(C(=O)c2ccc(Cl)cc2)c2ccccc12	17*	65	94	73	72
CC1CCN(CCCNC(=O)c2cc3sccc3n2C)CC1	76	91	96	70	72
COc1ccc(-c2nnc(SCC(=O)N3CCN(c4ccccc4)CC3)o2)cc1OC	14*	66	94	87	91
O=C(Nc1ccc(Cl)c([N+](=O)[O-])c1)C(Sc1ccccc1)c1ccccc1 (stereo not drawn)	/	/	/	3.2*	3.6*
Cc1cc(C)n(CC(O)Cn2c3ccc(Cl)cc3c3cc(Cl)ccc32)c(=O)n1 (stereo not drawn)	59	51	90	81	79
CN(C)c1ccc(NC(=O)COC(=O)Cn2nnc3ccccc32)cc1	/	/	/	100	95
COc1ccccc1Cc1nc2ccccc2n1S(=O)(=O)c1ccc(Cl)cc1	/	/	/	90	76
COc1cc(CNC(C)(C)CO)cc(Br)c1OCc1ccc(Cl)cc1Cl	/	/	/	1.6*	1.3*
COc1ccc(OC)c(C2=NOC(C(=O)NCc3ccco3)C2)c1 (stereo not drawn)	33*	80	95	64	72
O=C(/C=C/c1ccccc1)c1ccccc1	1.5*	78	86	2.0*	2.1*
Oc1ccc(-c2nc(-c3ccc(O)c(O)c3)cs2)cc1	12*	34	46*	11	15
Nc1cccc2nc3ccccc3cc12	9.2*	4.2*	19*	3.2*	4.0*
Cc1cc(-c2ccccc2)nc2cc(C(=O)N(Cc3ccccc3)Cc3ccccc3)nn12	40*	26*	99	61	62
CCOc1ccc2nc(NC(=O)CSc3nc4cccnc4n3C)sc2c1	26*	68	97	74	81
COc1ccccc1N1CCN(C(=O)c2oc3ccc(F)cc3c2C)CC1	/	/	/	51	61
O=C(CSc1nc(C2CC2)nc2ccccc12)N1c2ccccc2Sc2ccccc21	/	/	/	65	70
CC1CCCN(CCOCCOc2ccc(Br)cc2Cl)C1 (stereo not drawn)	/	/	/	54	54
CC(=O)c1c(C)nc(-c2ccc(Cl)cc2Cl)n1O	90	98	100	1.2*	89
CN1CCN(c2ccc(NC(=O)c3cccc(OCc4ccccc4)c3)cc2)CC1	32*	3.5*	61	14	2.6*
O=C(NCCC1=CCCCC1)C(=O)c1c[nH]c2ccccc12	/	/	/	94	86
COc1ccc(-c2cc(-c3ccc(F)cc3)nc(N3CCN(C)CC3)n2)cc1	47	70	/	3.4*	3.3*
Cn1c(N)c(S(=O)(=O)c2ccc(Br)cc2)c2nc3ccccc3nc21	13*	63	97	84	77
COc1ccc(Nc2ccc3c(c2)=NC2(CCCCC2)[N+]=3[O-])cc1	/	/	/	1.2*	1.1*
COC(=O)C1=C(C(=O)OC)SC(=C2C(=S)C(C)(C)N(C(=O)C(C)C)c3ccccc32)S1	74	86	89	76	78
CCc1nnc(NC(=O)CSc2nc(C)c3c(c2C#N)CCCC3)s1	24*	59	94	39	58
SMILES	H69AR growth 86K	HUVEC prolif 384	Fibroblast inh	HCT116 PTEN-null	bCat KO growth
COC(=O)c1ccc(C)c(NS(=O)(=O)c2ccc(OC)cc2)c1	37*	46	56	17	17
Cc1cc(NC(=O)c2cccc(S(=O)(=O)N3CCCCCC3)c2)n(-c2ccccn2)n1	66	88	88	84	72
Cc1ccc(NC(=O)C2=C(O)c3ccccc3N(C)S2(=O)=O)cc1	/	/	/	78	93
Cc1ccc(Cn2nnc3c(=O)[nH]c(C4CCN(S(=O)(=O)c5cc(C)ccc5C)CC4)nc32)cc1	32*	63	100	71	71
CC(C)(C)C(=O)/C(C#N)=c1\s/c(=C\c2ccncc2)c(=O)n1CCCN1CCOCC1	74	1.8*	/	/	/
O=C(c1ccc(Cl)c(Cl)c1)N1CCC(=O)N(C(COCc2ccccc2)Cc2ccccc2)CC1 (stereo not drawn)	/	/	/	62	64
COc1ccc(C(C)=O)cc1CSc1nnc(-c2ccc(Cl)cc2)n1-c1ccccc1	/	/	/	59	62
CC(C)Cn1nc(NC(=O)C(C)(C)C)c2cc3ccccc3nc21	53	102	100	91	96
CCc1ccc2oc(=O)cc(CN3CCN(c4ccc(F)cc4)CC3)c2c1	37*	40	26*	76	78
CCCc1nc2c(C)cc(C)cc2c(N)c1CC	/	/	/	40	37
C=CCNc1nc(N(c2ccccc2)c2ccccc2)nc(-n2ccnc2)n1	54	77	88	95	93
CCOC(=O)CC(=O)CSc1nc(-c2ccccc2)cc(-c2ccccc2)c1C#N	/	/	/	87	95
Cc1ccc(C)c(C(=O)CN2C(=O)c3ccccc3S2(=O)=O)c1	95	97	101	89	92
O=c1oc2ccccc2n1CSC1=NCCS1	21*	54	85	95	87
Cc1ccccc1C(=O)c1cccn1CC(=O)NCCN1CCN(c2cccc(C)c2C)CC1	5.2*	6.1*	73	7	4.3*
COc1ccc(C)cc1NC(=O)CNc1ccc(C(C)=O)cc1	/	/	/	60	72
CSc1nnc2c3c4c(sc3nc(-n3nc(C)cc3C)n12)COC(C)(C)C4	74	92	107	68	68
CSc1nc(-c2ccc(C)cc2)nc(C(Cl)Cl)n1	/	/	/	1.1*	1.1*
CCOC(=O)C1=C(O)/C(=C/c2cc(OC)c(OC)c(OC)c2)SC1=Nc1ccc(OC)cc1	/	/	/	86	86
O=C(CCC(=O)c1ccc(F)cc1)Nc1cccc(S(=O)(=O)Nc2cccc(Cl)c2)c1	/	/	/	77	75
CCCCOC(=O)c1ccc(NC(=S)NC(=O)c2c(Br)c(C)nn2C)cc1	/	/	/	86	91
O=c1cc(CN2CCN(c3ccc(F)cc3)CC2)c2cc3c(cc2o1)CCCC3	32*	54	68	87	90
CCc1ccc(NC(=S)NC2CCN(Cc3ccccc3)CC2)cc1	/	/	/	45	43
Cc1ccc(S(=O)(=O)C2C(=O)N(C)C3(C)CC2c2ccccc2O3)cc1C (stereo not drawn)	/	/	/	102	89
CCOC(=O)C1=C(CSc2nc(CC)c(C)cc2C#N)OC(N)=C(C#N)C1c1ccccc1 (stereo not drawn)	28*	78	78	49	29
SMILES	H69AR growth 86K	HUVEC prolif 384	Fibroblast inh	HCT116 PTEN-null	bCat KO growth
N#Cc1cn(Cc2cccc(Cl)c2)c2ccccc12	63	58	90	80	73
COc1cccc(-c2nc(CS(=O)(=O)CC(=O)Nc3cc(C)ccc3C)c(C)o2)c1	20*	95	103	75	66
CC(C)(C)NC(=O)COC(=O)c1cc(S(=O)(=O)N2CCCCC2)ccc1N1CCOCC1	/	/	/	84	87
CCOC(=O)C1=C(CC)Nc2ccccc2N=C1NC(=O)Nc1ccc(Cl)c(Cl)c1	/	/	/	2.6*	2.6*
O=C1CN(C(=O)c2ccccc2)c2ccccc2N1	83	105	108	101	96
COc1ccc(-c2nc(-c3ccccc3)c(-c3cc([N+](=O)[O-])ccc3C)[nH]2)cc1O	55	61	97	72	68

Bioassay records deposited in PubChem by SRMLSC.
